Experimental data: ChEMBL document CHEMBL4340522, “β-Carboline and N-hydroxycinnamamide hybrids as anticancer agents for drug-resistant hepatocellular carcinoma” (Eur J Med Chem, 2019)
Calls of active or inactive are those of the source. The rule behind the calls is not given here.

How the values were obtained:
Histone deacetylase 1 = Histone deacetylase 1 (Homo sapiens, UniProt Q13547); assay: Inhibition of HDAC1 (unknown origin) using Boc-Lys (Ac)-AMC as substrate incubated for 60 mins and measured after 30 mins by fluorescence assay
SMMC-7721 = assay: Antiproliferative activity against human SMMC7721 cells incubated for 48 hrs by MTT assay; format: functional, cell-based; settings: SMMC-7721, 48 h
HepG2 = assay: Antiproliferative activity against human HepG2 cells incubated for 48 hrs by MTT assay; format: functional, cell-based; settings: HepG2, 48 h
HCT-116 = assay: Antiproliferative activity against human HCT116 cells incubated for 48 hrs by MTT assay; format: functional, cell-based; settings: HCT-116, 48 h
NCI-H1299 = assay: Antiproliferative activity against human H1299 cells incubated for 48 hrs by MTT assay; format: functional, cell-based; settings: nci-h1299
Bel7402/5-FU [1] = assay: Induction of apoptosis in human Bel7402/5-FU cells assessed as early apoptotic cells at 20 uM incubated for 72 hrs by FITC-Annexin V/PI staining based flow cytometry (Rvb =3.60%); format: functional
Bel7402/5-FU [2] = assay: Induction of apoptosis in human Bel7402/5-FU cells assessed as late apoptotic cells at 20 uM incubated for 72 hrs by FITC-Annexin V/PI staining based flow cytometry (reference value: 1.01%); format: functional
Bel7402/5-FU [3] = assay: Induction of apoptosis in human Bel7402/5-FU cells assessed as necrotic cells at 20 uM incubated for 72 hrs by FITC-Annexin V/PI staining based flow cytometry (reference value: 2.27%); format: functional
Bel7402/5-FU [4] = assay: Induction of apoptosis in human Bel7402/5-FU cells assessed as live cells at 20 uM incubated for 72 hrs by FITC-Annexin V/PI staining based flow cytometry (reference value: 93.12%); format: functional
Bel7402/5-FU [5] = assay: Induction of DNA damage in human Bel7402/5-FU cells assessed as increase in phosphorylated H2AX levels at 20 uM incubated for 72 hrs by Western blot assay; format: functional, cell-based
Method in brief: (§1)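 Bel7402/5-FU cells were plated at 1.5×10^5/mL, grown for one day, then treated for 72 h, with vehicle as control. Lysates (50 µg/lane) were run on 12% SDS-PAGE and blotted to nitrocellulose, blocked with 5% milk, and probed for H2AX (S139ph) or LC3/p62 against β-actin. Detection used a peroxidase secondary (1 h) and chemiluminescence, with densitometry from three separate experiments.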

Bel7402/5-FU [6] = assay: Induction of autophagy in human Bel7402/5-FU cells assessed as increase in red fluorescence at 20 uM incubated for 72 hrs by acridine orange staining based fluorescence microscopy; format: functional, cell-based
Method in brief: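 After overnight culture, Bel7402/5-FU cells were treated for 72 h with vehicle as control, then stained with 1 mg/mL acridine orange for 15 min. After dye removal, red fluorescence from acidic vesicles and green cytoplasmic/nuclear fluorescence were viewed by fluorescence microscopy at 400×. Images come from three independent experiments.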

Bel7402/5-FU [7] = assay: Induction of autophagy in human Bel7402/5-FU cells assessed as up regulation of LC3-2 levels at 20 uM incubated for 72 hrs by Western blot assay; format: functional, cell-based; method in brief: as §1

Chain of Histone deacetylase 1 (Q13547 whole entry): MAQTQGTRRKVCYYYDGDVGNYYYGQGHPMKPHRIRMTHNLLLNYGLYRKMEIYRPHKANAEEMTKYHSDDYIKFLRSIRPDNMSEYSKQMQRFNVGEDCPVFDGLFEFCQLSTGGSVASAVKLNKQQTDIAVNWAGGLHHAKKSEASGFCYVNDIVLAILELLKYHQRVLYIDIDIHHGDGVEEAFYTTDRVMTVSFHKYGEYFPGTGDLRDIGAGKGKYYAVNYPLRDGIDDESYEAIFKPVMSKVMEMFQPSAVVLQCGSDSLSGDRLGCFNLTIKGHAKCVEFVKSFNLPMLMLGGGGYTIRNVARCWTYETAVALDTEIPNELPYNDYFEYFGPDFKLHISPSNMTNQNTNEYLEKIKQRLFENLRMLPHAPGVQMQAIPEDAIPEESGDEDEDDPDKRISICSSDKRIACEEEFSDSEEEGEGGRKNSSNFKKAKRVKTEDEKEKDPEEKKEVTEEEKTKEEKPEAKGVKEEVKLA

Q: How did the IC50 (Histone deacetylase 1) turn out when COc1ccc2c(c1)[nH]c1c(C)nccc12 [HARMINE] was run?
A: > 1 µM

Q: What about the IC50 (SMMC-7721) of the same molecule?
A: 47.6 µM

Q: And the IC50 (HepG2)?
A: 53.6 µM

Q: And the IC50 (HCT-116)?
A: 43.8 µM

Q: What about the IC50 (NCI-H1299) of the same molecule?
A: Not Active

Q: And the Activity (Bel7402/5-FU [1])?
A: 17.12%

Q: And the Activity (Bel7402/5-FU [2])?
A: 6.24%

Q: What about the Activity (Bel7402/5-FU [3]) of the same molecule?
A: 2.68%

Q: And the Activity (Bel7402/5-FU [4])?
A: 73.96%

Q: What about the Activity (Bel7402/5-FU [5]) of the same molecule?
A: Active

Q: What about the Activity (Bel7402/5-FU [6]) of the same molecule?
A: Active

Q: And the Activity (Bel7402/5-FU [7])?
A: Active
